Results published in paper PMC11293336 (Cell Reports Medicine, 2024).

Legend:
[1] = system: patients with recurrent high-grade gliomas; settings: IV; cited from earlier work
[2] = system: recurrent high-grade glioma; assay: Tumor response and survival, GATOR trial; format: in vivo, human; settings: oral, 19 participants
Procedure, shortened: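 Oral dosing 1,200–6,000 mg/day, days 1–5 every 28 days, in recurrent grade III–IV glioma. OS ran from registration to death from any cause, censored at last known alive. PFS ran from registration to progression, censored if still on treatment or at last progression-free date. Medians by Kaplan–Meier; confidence intervals by Brookmeyer-Crowley method.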

COc1ccc(C[C@@H](C)[C@@H](C)Cc2ccc(OC)c(OC)c2)cc1OC [terameprocol, meso-tetra-O-methyl nordihydroguaiaretic acid]
myelosuppression [1]: nor did terameprocol cause significant myelosuppression
partial or complete responses [2]: no partial or complete responses
